From ChEMBL document CHEMBL2331228, “Synthesis and insight into the structure-activity relationships of chalcones as antimalarial agents” (J Med Chem, 2013)
Converted amounts (≈) assume the structure as drawn.

Key:
[1] = tested on: Plasmodium falciparum; assay: Antimalarial activity against schizont stage of chloroquine-sensitive Plasmodium falciparum 3D7 after more than 40 hrs by Giemsa staining-based light microscopic analysis; type: functional; details: 3D7, 40 h
Method in brief: (§1)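 Ring stages (5% D-sorbitol synchronized) of 3D7 were grown in RPMI with 10% FBS, gentamycin and Fungizone at 37 °C under CO2. They were exposed in duplicate to compound (DMSO stock, 5 mg/mL) at 2, 10 and 50 μg/mL, with 3% cell suspension and 1% parasitized cells, for >40 h. Giemsa-stained thin smears were counted for schizonts. MIC is the lowest concentration giving 100% inhibition of schizont maturation.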

[2] = tested on: Plasmodium falciparum; assay: Antimalarial activity against schizont stage of chloroquine-sensitive Plasmodium falciparum 3D7 assessed as reduction in parasitemia at 50 ug/ml after more than 40 hrs by Giemsa staining-based light microscopy; type: functional; set-up: scale not given: the % may be the effect or the level left; method in brief: as §1

Row | Compound | MIC [1] | Activity [2]
1 | COc1ccc(/C=C/C(=O)c2ccc3c(c2O)C=CC(C)(CCC=C(C)C)O3)cc1 (stereo unspecified) | > 124 µM | <100%
2 | COc1cc(OC)c(OC)cc1/C=C/C(=O)c1cc(CC=C(C)C)c(O)cc1O | 25.1 µM (≈ 10 µg/mL) | –
3 | COc1ccccc1/C=C/C(=O)c1cc(CC=C(C)C)c(O)cc1O | 29.6 µM (≈ 10 µg/mL) | –
4 | CC(C)=CCCC1(C)C=Cc2c(ccc(C(=O)/C=C/c3ccc(C#N)cc3)c2O)O1 (stereo unspecified) | 5.01 µM (≈ 2 µg/mL) | –
5 | COc1ccc(/C=C/C(=O)c2cc(CC=C(C)C)c(O)cc2O)cc1O | 28.2 µM (≈ 10 µg/mL) | –
6 | CC(C)=CCCC1(C)C=Cc2c(ccc(C(=O)CCc3cc(C=O)ccc3O)c2O)O1 (stereo unspecified) | 10.3 µM (≈ 4.33 µg/mL) | –
7 | COCOc1ccc(/C=C/C(=O)c2cc(CC=C(C)C)c(O)cc2O)cc1 | 27.2 µM (≈ 10 µg/mL) | –
8 | CC1(C)CCc2c(ccc(C(=O)/C=C/c3cccnc3)c2O)O1 | 32.4 µM (≈ 10 µg/mL) | –
9 | CC(C)=CCCC1(C)C=Cc2c(ccc(C(=O)/C=C/c3ccc(Cl)cc3Cl)c2O)O1 (stereo unspecified) | > 113 µM | <100%
10 | COc1ccc(/C=C/C(=O)c2ccc3c(c2O)C=CC(C)(C)O3)cc1OC | 137 µM (≈ 50.1 µg/mL) | –
11 | CC(C)CCCC1(C)CCc2c(ccc(C(=O)/C=C/c3cccnc3)c2O)O1 (stereo unspecified) | 5.27 µM (≈ 2 µg/mL) | –
12 | COCOc1ccc(/C=C/C(=O)c2c(O)c3c(c4c2OC(C)(CCC=C(C)C)C=C4)OC(C)(CCC=C(C)C)C=C3)cc1C(OC)OC (stereo unspecified) | 15.2 µM (≈ 10 µg/mL) | –
13 | COc1ccc(CCC(=O)c2ccc3c(c2O)C=CC(C)(C)O3)cc1 | > 148 µM | <100%
14 | CC1(C)C=Cc2c(ccc(C(=O)/C=C/c3ccc(C#N)cc3)c2O)O1 | > 151 µM | <100%
15 | CC(C)=CCCC1(C)C=Cc2c(ccc(/C=C/C(=O)c3ccc(C)c(C)c3)c2O)O1 (stereo unspecified) | 24.9 µM (≈ 10 µg/mL) | –
16 | CC(C)=CCCC1(C)C=Cc2c(ccc(C(=O)/C=C/c3ccc(Cl)cc3)c2O)O1 (stereo unspecified) | > 123 µM | <100%
17 | COc1cc(OC)c(OC)cc1/C=C/C(=O)c1ccc2c(c1O)C=CC(C)(C)O2 | 25.2 µM (≈ 10 µg/mL) | –
18 | CCOc1ccc(/C=C/C(=O)c2ccc3c(c2O)C=CC(C)(C)O3)cc1 | > 143 µM | <100%
19 | CC(C)=CCCC1(C)C=Cc2c(ccc(C(=O)/C=C/c3ccc([N+](=O)[O-])cc3)c2O)O1 (stereo unspecified) | 119 µM (≈ 50.1 µg/mL) | –
20 | CC(C)=CCCC1(C)C=Cc2c(ccc(C(=O)/C=C/c3ccc(F)c(F)c3)c2O)O1 (stereo unspecified) | 22.6 µM (≈ 9.28 µg/mL) | –
21 | CC1(C)C=Cc2c(ccc(C(=O)CCc3ccc(O)cc3)c2O)O1 | 30.9 µM (≈ 10 µg/mL) | –
22 | CC1(C)C=Cc2c(ccc(C(=O)/C=C/c3cc4ccccc4nc3Cl)c2O)O1 | 128 µM (≈ 50.1 µg/mL) | –
23 | CC(C)=CCCC1(C)C=Cc2c(ccc(C(=O)/C=C/c3ccc(N(C)C)cc3)c2O)O1 (stereo unspecified) | > 120 µM | <100%
24 | CC(C)=CCCC1(C)C=Cc2c(ccc(C(=O)/C=C/c3cnc4ccccc4c3)c2O)O1 (stereo unspecified) | 23.5 µM (≈ 10 µg/mL) | –
25 | CCOc1cc(F)ccc1/C=C/C(=O)c1ccc2c(c1O)C=CC(C)(C)O2 | 136 µM (≈ 50.1 µg/mL) | –

Row | Compound | MIC [1] | Activity [2]
26 | CC(C)=CCCC1(C)C=Cc2c(ccc(/C=C/C(=O)c3cccc(C)c3)c2O)O1 (stereo unspecified) | 25.8 µM (≈ 10 µg/mL) | –
27 | CC(C)=CCCC1(C)C=Cc2c(ccc(C(=O)/C=C/c3ccc(Br)cc3)c2O)O1 (stereo unspecified) | > 111 µM | <100%
28 | CC(C)=CCCC1(C)C=Cc2c(ccc(C(=O)/C=C/c3ccc4oc(C(=O)c5ccccc5)cc4c3)c2O)O1 (stereo unspecified) | 19.3 µM (≈ 10 µg/mL) | –
29 | COc1ccccc1/C=C/C(=O)c1ccc2c(c1O)C=CC(C)(C)O2 | > 149 µM | <100%
30 | COCOc1ccc(/C=C/C(=O)c2ccc3c(c2O)C=CC(C)(CCC=C(C)C)O3)cc1C=O (stereo unspecified) | 21.6 µM (≈ 10 µg/mL) | –
31 | CC(C)=CCCC1(C)C=Cc2c(ccc(C(=O)/C=C/c3ccccn3)c2O)O1 (stereo unspecified) | 26.7 µM (≈ 10 µg/mL) | –
32 | CC(C)=CCCC1(C)C=Cc2c(ccc(C(=O)/C=C/c3cccc([N+](=O)[O-])c3)c2O)O1 (stereo unspecified) | 4.77 µM (≈ 2 µg/mL) | –
33 | Cc1ccc2nc(Cl)c(/C=C/C(=O)c3ccc4c(c3O)C=CC(C)(C)O4)cc2c1 | 123 µM (≈ 50.1 µg/mL) | –
34 | CC1(C)C=Cc2c(ccc(C(=O)/C=C/c3cnc4ccccc4c3)c2O)O1 | > 140 µM | <100%
35 | CC1(C)C=Cc2c(ccc(C(=O)/C=C/c3ccc([N+](=O)[O-])cc3)c2O)O1 | > 142 µM | <100%
36 | CC1(C)C=Cc2c(ccc(C(=O)CCc3ccc(O)c(O)c3)c2O)O1 | 29.4 µM (≈ 10 µg/mL) | –
37 | CC(=O)Oc1ccc(/C=C/C(=O)c2ccc3c(c2O)C=CC(C)(C)O3)cc1 | 27.5 µM (≈ 10 µg/mL) | –
38 | CC1(C)C=Cc2c(ccc(C(=O)/C=C/c3ccc(Cl)cc3)c2O)O1 | 147 µM (≈ 50.1 µg/mL) | –
39 | COc1ccccc1/C=C/C(=O)c1ccc2c(c1O)C=CC(C)(CCC=C(C)C)O2 (stereo unspecified) | 124 µM (≈ 50.1 µg/mL) | –
40 | CC1(C)C=Cc2c(ccc(C(=O)/C=C/c3ccc(Cl)cc3Cl)c2O)O1 | 5.34 µM (≈ 2 µg/mL) | –
41 | COc1ccc(/C=C/C(=O)c2ccc3c(c2O)CCC(C)(CCCC(C)C)O3)cc1 (stereo unspecified) | 123 µM (≈ 50.1 µg/mL) | –
42 | CC(C)=CCCC1(C)C=Cc2c(ccc(C(=O)/C=C/c3cc4ccccc4nc3Cl)c2O)O1 (stereo unspecified) | 109 µM (≈ 50.1 µg/mL) | –
43 | COc1ccc(/C=C/C(=O)c2cc(CC=C(C)C)c(O)cc2O)cc1OC | 27.2 µM (≈ 10 µg/mL) | –
44 | CC1(C)C=Cc2c(ccc(C(=O)/C=C/c3cc(C=O)ccc3O)c2O)O1 | 28.6 µM (≈ 10 µg/mL) | –
45 | COc1ccc(/C=C/C(=O)c2ccc(O)c(CC=C(C)C)c2O)cc1O | 28.2 µM (≈ 10 µg/mL) | –
46 | CC1(C)C=Cc2c(ccc(C(=O)/C=C/c3ccccn3)c2O)O1 | 32.6 µM (≈ 10 µg/mL) | –
47 | CC1(C)C=Cc2c(ccc(C(=O)/C=C/c3ccc(F)c(F)c3)c2O)O1 | 146 µM (≈ 50 µg/mL) | –
48 | CCOc1ccc(/C=C/C(=O)c2cc(CC=C(C)C)c(O)cc2O)cc1 | 28.4 µM (≈ 10 µg/mL) | –
49 | CC(C)=CCCC1(C)C=Cc2c(ccc(C(=O)/C=C/c3cccnc3)c2O)O1 (stereo unspecified) | 5.33 µM (≈ 2 µg/mL) | –
50 | COc1ccc(CCC(=O)c2ccc3c(c2O)C=CC(C)(C)O3)cc1OC | > 136 µM | <100%

Row | Compound | MIC [1] | Activity [2]
51 | CC(C)=CCCC1(C)C=Cc2ccc(O)c(C(=O)CCc3cc(C=O)ccc3O)c2O1 (stereo unspecified) | 9.12 µM (≈ 3.84 µg/mL) | –
52 | COc1ccc(C(=O)c2cc3cc(/C=C/C(=O)c4ccc5c(c4O)C=CC(C)(CCC=C(C)C)O5)ccc3o2)cc1 (stereo unspecified) | > 91.2 µM | <100%
53 | CC(C)=CCc1cc(C(=O)/C=C/c2ccc(Cl)cc2)c(O)cc1O | 146 µM (≈ 50.1 µg/mL) | –
54 | COc1ccc(/C=C/C(=O)c2ccc3c(c2O)C=CC(C)(CCC=C(C)C)O3)cc1OC (stereo unspecified) | 115 µM (≈ 50.1 µg/mL) | –
55 | CC(C)=CCCC1(C)C=Cc2c(ccc(C(=O)/C=C/c3ccc(F)cc3)c2O)O1 (stereo unspecified) | 128 µM (≈ 50.1 µg/mL) | –
56 | CC(C)=CCCC1(C)C=Cc2c(ccc(C(=O)/C=C/c3cc4cc(C)ccc4nc3Cl)c2O)O1 (stereo unspecified) | 106 µM (≈ 50.1 µg/mL) | –
57 | CC(C)=CCc1cc(C(=O)/C=C/c2ccc(N(C)C)cc2)c(O)cc1O | 142 µM (≈ 50.1 µg/mL) | –
58 | COc1cc(/C=C/C(=O)c2cc(CC=C(C)C)c(O)cc2O)ccc1O | 28.2 µM (≈ 10 µg/mL) | –
59 | CC1(C)C=Cc2c(ccc(C(=O)/C=C/c3ccc(F)cc3F)c2O)O1 | > 146 µM | <100%
60 | CC1(C)CCc2cc(C(=O)/C=C/c3cccnc3)c(O)cc2O1 | 32.4 µM (≈ 10 µg/mL) | –
61 | CC(C)=CCCC1(C)C=Cc2c(ccc(C(=O)/C=C/c3ccc(O)cc3)c2O)O1 (stereo unspecified) [LESPEOL] | 25.6 µM (≈ 10 µg/mL) | –
62 | CCOc1cc(/C=C/C(=O)c2ccc3c(c2O)C=CC(C)(C)O3)ccc1F | > 136 µM | <100%
63 | CC1(C)C=Cc2c(ccc(C(=O)/C=C/c3cccnc3)c2O)O1 | 32.6 µM (≈ 10 µg/mL) | –
64 | CC1(C)C=Cc2c(ccc(C(=O)/C=C/c3ccc(OCCN4CCCCC4)cc3)c2OCCN2CCCCC2)O1 | 3.67 µM (≈ 2 µg/mL) | –
65 | CC1(C)C=Cc2c(ccc(C(=O)/C=C/c3ccc(O)cc3)c2O)O1 | 155 µM (≈ 50.1 µg/mL) | –
66 | CC(C)=CCCC1(C)C=Cc2c(ccc(C(=O)/C=C/c3cc(Cl)cc(Cl)c3)c2O)O1 (stereo unspecified) | 113 µM (≈ 50.2 µg/mL) | –
67 | CC(C)CCCC1(C)CCc2c(ccc(C(=O)/C=C/c3ccc(O)cc3)c2O)O1 (stereo unspecified) | 127 µM (≈ 50.1 µg/mL) | –
68 | CC1(C)C=Cc2c(ccc(C(=O)/C=C/c3ccc(Br)cc3)c2O)O1 | 130 µM (≈ 50.2 µg/mL) | –
69 | CC(C)=CCCC1(C)C=Cc2c(ccc(C(=O)/C=C/c3cccnc3)c2OCCN2CCCCC2)O1 (stereo unspecified) | 4.11 µM (≈ 2 µg/mL) | –
70 | COc1cc(/C=C/C(=O)c2ccc3c(c2O)C=CC(C)(CCC=C(C)C)O3)cc(OC)c1OC (stereo unspecified) | 21.6 µM (≈ 10 µg/mL) | –
71 | CC(C)=CCCC1(C)C=Cc2c(ccc(C(=O)/C=C/c3ccc(OCCN4CCCCC4)cc3)c2OCCN2CCCCC2)O1 (stereo unspecified) | 3.26 µM (≈ 2 µg/mL) | –
72 | CCOc1ccc(/C=C/C(=O)c2ccc3c(c2O)C=CC(C)(CCC=C(C)C)O3)cc1 (stereo unspecified) | 120 µM (≈ 50.1 µg/mL) | –
73 | COc1ccc(/C=C/C(=O)c2cc(CC=C(C)C)c(O)cc2O)cc1 | 28.6 µM (≈ 9.67 µg/mL) | –
74 | CC1(C)C=Cc2c(ccc(C(=O)/C=C/c3ccc(F)cc3)c2O)O1 | 154 µM (≈ 50.1 µg/mL) | –
75 | COc1ccc(/C=C/C(=O)c2ccc3c(c2O)C=CC(C)(C)O3)cc1 | > 149 µM | <100%
